The RNAGym collection of RNA variant scans (doi:10.1126/science.aae0568)
Fewer inactive variants are shown than the library holds.

B1: tRNA (parent)
chain: GUUCCGUUGGCGUAAUGGUAACGCGUCUCCCUCCUAAGGAGAAGACUGCGGGUUCGAGUCCCGUACGGAACG

Variants of: B1
Assay: yeast fitness relative to wild type (ratio to wild type); higher = fitter; tRNA-Arg(CCU), competitive growth, 37 C, YPD
Summary of the method: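 For this measurement, the tRNA-Arg(CCU) gene was varied by chemical synthesis at a 3% per-site mutation rate across 69 sites, and each variant was placed at the native genomic locus in Saccharomyces cerevisiae. The pooled strains went through a 24-hour competition in YPD at 37°C in six parallel replicates, with amplicons from start and end populations read by 100-nucleotide paired-end sequencing. Darwinian fitness relative to wild type followed from the change in each genotype's frequency. Genotypes needed ≥ 100 starting reads, and estimates < 0.5 were set to 0.5.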

Variant | yeast fitness
G10C U16G A43C G51C | ≤ 0.5
G10C G52A | 0.666
G10C C34G G63A A69U A70C | ≤ 0.5
G10A C30U C34U A42U A57G | ≤ 0.5
G10A C29A A42U U64C | 0.529
G10C G23C A42G G50A A57C G67A | ≤ 0.5
G10A C49A G67A | ≤ 0.5
G10C A14U U19A C22U C49U C66U | ≤ 0.5
G9C U28C A42U | 0.647
G10C G18A C30G G44A G48A G58A | ≤ 0.5
G10C A43C U47C C55U A69C | ≤ 0.5
G10C C46U C62U | ≤ 0.5
G10A U16A U28A A70U | ≤ 0.5
G10C G12C C46G C55U | ≤ 0.5
G9C U28A A40C U59C | ≤ 0.5
G10A U54G C61U | 0.55
G10C A14C | 0.61
G10A A14U | ≤ 0.5
G10A C24A C30A C31G A43U | ≤ 0.5
G10C C30G C46U | ≤ 0.5
G10C A36U | 0.539
G10A A15G | 0.782
G10C A14G C27U G38A C46G | ≤ 0.5
G10A A21C A40G U59C | ≤ 0.5

Variant | yeast fitness
G10C A14C C24A C31G | ≤ 0.5
G10C C30U G38A | 0.531
G10C C11U A21G A40G | ≤ 0.5
G10C G17A A20U | ≤ 0.5
G9C U32G C33G G50A U53G | ≤ 0.5
G10C A15U C29G U35A A36C A65G C66G | ≤ 0.5
G10A C31A C61U | ≤ 0.5
G10A C11G A69C A70G | ≤ 0.5
G10A G17C C30G C33G C61A A65U | ≤ 0.5
G10A C30A C31G | ≤ 0.5
G10A C27U C33U A43U U54C G68C | ≤ 0.5
G10A C22G C62U | ≤ 0.5
G10C A45G | 0.716
G10A G12A G68C | ≤ 0.5
G10C A15G U35A G44A | 0.589
G10C G44U | 0.587
G10A U35A G56A | 0.617
G10A C11A C29A A45C A69U | ≤ 0.5
G9C U13A G25A A40C A57C C61G G67A | ≤ 0.5
G10A G63C C66U | ≤ 0.5
G10C U19A C31G A42G | 0.627
G10A U26G A65U | ≤ 0.5
G10C A42C | 0.71
G9U C24G C55U | 0.668

Variant | yeast fitness
G10C U26A U59C C66U | ≤ 0.5
G9U A70C | 1.13
G10A C27U A40C U47A G48C | 0.585
G10A C34G U64A | ≤ 0.5
G10A U64C | 0.793
G10A A14G U26C A36U G52A | ≤ 0.5
G10C A21U G23C G56A C61A A65G | 0.567
G10A G17A U19A C29U C49G | ≤ 0.5
G9C U53A C66U | ≤ 0.5
G9C U54C U59C A69G | ≤ 0.5
G10C C55U U59A | ≤ 0.5
G10C U13A C31A C62U | ≤ 0.5
G10C U35G A43C U47C C55U A69C | 0.574
G10A C62U | 0.843
G10A A42C A43C A70U | ≤ 0.5
G9C U19C G48A U64C | 0.609
G10C G41A C62U | ≤ 0.5
G10U A42U | 0.775
C11A A15U A20C | ≤ 0.5
G10A A21C C24A G63A A65C | ≤ 0.5
C11A A15C U26A C29U C33A G38C C55A C60U | ≤ 0.5
G10C G12A C22A C24G U53A | ≤ 0.5
G10A U19A G44C G67C | 0.52
G10A A20C G38A G41A U47A | ≤ 0.5

Variant | yeast fitness
G10C U32C A42C A65C C66G | 0.614
G10A C27G U28G C34U C46G G67A | ≤ 0.5
G10C C24U C34G A65C | ≤ 0.5
G10A C27G U28G C34U C46G | 0.576
C11A A15C C24G U59A | ≤ 0.5
G10A G48A A69C | 0.628
G10C G58C G67A | ≤ 0.5
G10A C29U C30G C34A U53C | ≤ 0.5
G10A A15U A36U | ≤ 0.5
G10A U16A U35G | ≤ 0.5
G10C C22A C24G G68C | ≤ 0.5
G9U C11A C24G C30G | ≤ 0.5
G10C C11A C31U A36U G56C A57U | 0.606
G10C C29U C34U G38A G44C | ≤ 0.5
C11A A14G A15G C22A G23A C33A G38C A70U | ≤ 0.5
G10A A14U C30U C34A | ≤ 0.5
G10A C33G A70U | ≤ 0.5
G10C C24G C46U A69U | 0.569
G10A C11A C29A | 0.627
G10A A15U A36G U47G A65U | ≤ 0.5
G9C U16G C29G A40G | ≤ 0.5
G10A A14U C31A C46A A65U | ≤ 0.5
G9C U16G A20G | 0.803
G10A C33U | 0.592

Variant | yeast fitness
G10A G18C A20U C30A | ≤ 0.5
G10A C29A C34G A43C C60G | 0.663
G10A C34U | ≤ 0.5
G10C A15U C29G C46U G51C C66U | ≤ 0.5
G10C U54C G56A | ≤ 0.5
G10C C22A C24G U53A C62U | ≤ 0.5
G10C G51C A65U | ≤ 0.5
G10A C30G A65G | ≤ 0.5
G10C A20U | 0.799
G9C G39C A45C | ≤ 0.5
G10A C11A G38A G52C C61A | ≤ 0.5
G10A A21U C31G | ≤ 0.5
G10A G12A U53A | ≤ 0.5
G9C G38A | 0.624
G10A G48A | 0.636
G9U C31U A36C U53C | ≤ 0.5
G10U U26C G39A A65C | ≤ 0.5
G10A C60G C61G | 0.528
G10C C62U | 0.646
G10A A40U G52C C62A A65C A70U | 0.655
G10A U19A A42G U64A | 0.612
G9C G12C C24U C34U C49G | 0.658
G10A A20U C31G C62U | ≤ 0.5
G10C C24U C34U A36U C46A | 0.505

Variant | yeast fitness
G10C G18C A45C | ≤ 0.5
G10C G12A C33A U35G U47A C55A C61U | ≤ 0.5
G10C C29U C31U G63U | ≤ 0.5
G10C C22A | 0.705
G10C C22U | 0.803
G10A C29U A57C | ≤ 0.5
G9C G12A A57C | 0.541
G9C U28G A65C | 0.582
G10A G23C C33G C55G | ≤ 0.5
G10C U47A G48A | 0.568
G10A A15C G25A C66U | 0.543
G9C G48C | 0.695
G10C C11G C31U U35C U54A | ≤ 0.5
G10A A42G | 0.656
G10C A21C C30U G41C A70U | ≤ 0.5
G10C A14U U19C C60A G68C | ≤ 0.5
G10C C24A G44C | ≤ 0.5
G9C G12A U35G | ≤ 0.5
G9C G10C C66U | ≤ 0.5
G10A U16A C49A G50A G68C | ≤ 0.5
G10A U35G A43G C46U A69U | ≤ 0.5
G10C C33A A40U U54A | ≤ 0.5
G9C U16A C24U C30U C62U | ≤ 0.5
G10A A20G U35G A37G | ≤ 0.5

Variant | yeast fitness
G10A U26A C62U | 0.529
G10C U26A C27U A42G A70G | ≤ 0.5
G10A G23A C34G | ≤ 0.5
G10A C29G C33U G50A | 0.535
G10A C11A G67C | ≤ 0.5
G10A U19A G44C | 0.54
G9C U13A U59A | 0.718
G10A C27U G56A C60U | 0.556
G9C U16C C30A G41C A45C C46G | ≤ 0.5
G10C A43C C49U A69U | ≤ 0.5
G10C A40U U47C G68A | ≤ 0.5
G10A A36C C62G | ≤ 0.5
G10C U19A A37C G50U | 0.526
G10C C27A A42U C46G | ≤ 0.5
G10A A20C C61A C62U G63U C66A | 0.646
G10C C31A G56A A65G C66A G68C | ≤ 0.5
G10C C24U C29A A45U C46G U47A G50A | 0.702
G10C C33G C62A G67C | ≤ 0.5
G10C G23C A45U U59G | 0.528
G10A A45G | 0.839
G10C U47G C55U A70G | ≤ 0.5
G10U G48A A70U | 0.649
G10A C34U G44A | ≤ 0.5
